Results from ChEMBL document CHEMBL1152462, “Betulinic acid derivatives that target gp120 and inhibit multiple genetic subtypes of human immunodeficiency virus type 1” (Antimicrob Agents Chemother, 2008).
pIC50: −log10 of the molar value. The source made the active and inactive calls. No cut-off for these calls is given here.

Assays:
[1] = tested on: Human immunodeficiency virus 1; experiment: Antiviral activity against HIV1 WITO4160.33 infected in human TZM-b1 cells assessed as inhibition of viral infection after 2 days postinfection by luciferase reporter gene assay; type: functional, organism-based; details: Human immunodeficiency virus 1, WITO4160.33, TZM-b1, 48 h
Method in brief: (§1)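 Single-round infection of TZM-bl cells with 200 TCID50 of virus in the presence of varying compound concentrations, top concentration 15 µM. After 2 days, medium was removed and Bright-Glo reagent added to read luminescence. IC50 is the concentration giving 50% reduction in luciferase RLU relative to virus-control wells.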

[2] = tested on: Human immunodeficiency virus 1; experiment: Antiviral activity against HIV1 Du123.6 infected in human TZM-b1 cells assessed as inhibition of viral infection after 2 days postinfection by luciferase reporter gene assay; type: functional, organism-based; details: Human immunodeficiency virus 1, Du123.6, TZM-b1, 48 h; method in brief: as §1
[3] = tested on: Human immunodeficiency virus 1; experiment: Antiviral activity against HIV1 Du151.2 infected in human TZM-b1 cells assessed as inhibition of viral infection after 2 days postinfection by luciferase reporter gene assay; type: functional, organism-based; details: Human immunodeficiency virus 1, Du151.2, TZM-b1, 48 h; method in brief: as §1
[4] = tested on: Human immunodeficiency virus 1; experiment: Antiviral activity against HIV1 Du422.1 infected in human TZM-b1 cells assessed as inhibition of viral infection after 2 days postinfection by luciferase reporter gene assay; type: functional, organism-based; details: Human immunodeficiency virus 1, Du422.1, TZM-b1, 48 h; method in brief: as §1
[5] = tested on: Human immunodeficiency virus 1; experiment: Antiviral activity against HIV1 ZM197M.PB7 infected in human TZM-b1 cells assessed as inhibition of viral infection after 2 days postinfection by luciferase reporter gene assay; type: functional, organism-based; details: Human immunodeficiency virus 1, ZM197M.PB7, TZM-b1, 48 h; method in brief: as §1
[6] = tested on: Human immunodeficiency virus 1; experiment: Antiviral activity against HIV1 ZM214M.PL15 infected in human TZM-b1 cells assessed as inhibition of viral infection after 2 days postinfection by luciferase reporter gene assay; type: functional, organism-based; details: Human immunodeficiency virus 1, ZM214M.PL15, TZM-b1, 48 h; method in brief: as §1
[7] = tested on: Human immunodeficiency virus 1; experiment: Antiviral activity against HIV1 ZM55F.PB28a infected in human TZM-b1 cells assessed as inhibition of viral infection after 2 days postinfection by luciferase reporter gene assay; type: functional, organism-based; details: Human immunodeficiency virus 1, ZM55F.PB28a, TZM-b1, 48 h; method in brief: as §1
[8] = tested on: Human immunodeficiency virus 1; experiment: Antiviral activity against HIV1 ZM109F.PB4 infected in human TZM-b1 cells assessed as inhibition of viral infection after 2 days postinfection by luciferase reporter gene assay; type: functional, organism-based; details: Human immunodeficiency virus 1, ZM109F.PB4, TZM-b1, 48 h; method in brief: as §1
[9] = tested on: Human immunodeficiency virus 1; experiment: Antiviral activity against HIV1 CAP.2.00.G3 infected in human TZM-b1 cells assessed as inhibition of viral infection after 2 days postinfection by luciferase reporter gene assay; type: functional, organism-based; details: Human immunodeficiency virus 1, CAP.2.00.G3, TZM-b1, 48 h; method in brief: as §1
[10] = tested on: Human immunodeficiency virus 1; experiment: Antiviral activity against HIV1 CAP244.2.00.D3 infected in human TZM-b1 cells assessed as inhibition of viral infection after 2 days postinfection by luciferase reporter gene assay; type: functional, organism-based; details: Human immunodeficiency virus 1, CAP244.2.00.D3, TZM-b1, 48 h; method in brief: as §1
[11] = Cytotoxicity against human TZM-bl cells at 15 uM after 2 days by trypan blue exclusion assay; type: cell-based; details: 48 h
[12] = Cytotoxicity against human TZM-bl cells after 2 days by trypan blue exclusion assay; type: cell-based; details: 48 h
[13] = Ratio of inhibition of HIV1 […] envelope glycoprotein 120-mediated membrane fusion to inhibition of HIV1 (isolate YU2) envelope glycoprotein 120-mediated membrane fusion
[14] = tested on: Human immunodeficiency virus 1; experiment: Inhibition of V3-speciifc monoclonal antibody 447-52D binding to HIV1 3B gp120 by ELISA-based competitive binding assay
[15] = tested on: Human immunodeficiency virus 1; experiment: Inhibition of V3-speciifc monoclonal antibody 39F binding to HIV1 3B gp120 by ELISA-based competitive binding assay
[16] = tested on: Human immunodeficiency virus 1; experiment: Inhibition of V3-speciifc monoclonal antibody 447-52 binding to HIV1 Ba-L gp120 by ELISA-based competitive binding assay
[17] = tested on: Human immunodeficiency virus 1; experiment: Inhibition of V3-speciifc monoclonal antibody […] binding to HIV1 Ba-L gp120 by ELISA-based competitive binding assay
HOS [18] = experiment: Inhibition of HIV1 3B gp120/CD4 complex binding to CCR5 expressing HOS cells at […] after 1 hr by competitive binding assay; type: cell-based; details: Human immunodeficiency virus 1
Method in brief: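 HOS.CCR5 cells were plated on poly-D-lysine and held overnight at 37°C. Soluble CD4 (4.5 nM) was premixed 1:1 with gp120 (Ba-L or IIIB) for 15 min at room temperature. The complex was added to cells with compound at 5 µg/ml for 1 h at 37°C. Bound gp120 was detected with FITC anti-gp120 (1 h), washed three times in PBS, and read by fluorescence at 490/520 nm.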

[19] = tested on: Human immunodeficiency virus 1; experiment: Antiviral activity against HIV1 QH0515.1 infected in human TZM-b1 cells assessed as inhibition of viral infection after 2 days postinfection by luciferase reporter gene assay; type: functional, organism-based; details: Human immunodeficiency virus 1, QH0515.1, TZM-b1, 48 h; method in brief: as §1
[20] = tested on: Human immunodeficiency virus 1; experiment: Antiviral activity against HIV1 SS1196.1 infected in human TZM-b1 cells assessed as inhibition of viral infection after 2 days postinfection by luciferase reporter gene assay; type: functional, organism-based; details: Human immunodeficiency virus 1, SS1196.1, TZM-b1, 48 h; method in brief: as §1
[21] = tested on: Human immunodeficiency virus 1; experiment: Antiviral activity against HIV1 TRO.11 infected in human TZM-b1 cells assessed as inhibition of viral infection after 2 days postinfection by luciferase reporter gene assay; type: functional, organism-based; details: Human immunodeficiency virus 1, TRO.11, TZM-b1, 48 h; method in brief: as §1
[22] = tested on: Human immunodeficiency virus 1; experiment: Antiviral activity against HIV1 RHPA4259.7 infected in human TZM-b1 cells assessed as inhibition of viral infection after 2 days postinfection by luciferase reporter gene assay; type: functional, organism-based; details: Human immunodeficiency virus 1, RHPA4259.7, TZM-b1, 48 h; method in brief: as §1
[23] = tested on: Human immunodeficiency virus 1; experiment: Antiviral activity against HIV1 REJO4541.67 infected in human TZM-b1 cells assessed as inhibition of viral infection after 2 days postinfection by luciferase reporter gene assay; type: functional, organism-based; details: Human immunodeficiency virus 1, REJO4541.67, TZM-b1, 48 h; method in brief: as §1
[24] = tested on: Human immunodeficiency virus 1; experiment: Antiviral activity against HIV1 Q23.71 infected in human TZM-b1 cells assessed as inhibition of viral infection after 2 days postinfection by luciferase reporter gene assay; type: functional, organism-based; details: Human immunodeficiency virus 1, Q23.71, TZM-b1, 48 h; method in brief: as §1
[25] = tested on: Human immunodeficiency virus 1; experiment: Antiviral activity against HIV1 Q168.a2 infected in human TZM-b1 cells assessed as inhibition of viral infection after 2 days postinfection by luciferase reporter gene assay; type: functional, organism-based; details: Human immunodeficiency virus 1, Q168.a2, TZM-b1, 48 h; method in brief: as §1
[26] = tested on: Human immunodeficiency virus 1; experiment: Antiviral activity against HIV1 Q461.e2 infected in human TZM-b1 cells assessed as inhibition of viral infection after 2 days postinfection by luciferase reporter gene assay; type: functional, organism-based; details: Human immunodeficiency virus 1, Q461.e2, TZM-b1, 48 h; method in brief: as §1
[27] = tested on: Human immunodeficiency virus 1; experiment: Antiviral activity against HIV1 Q769.d22 infected in human TZM-b1 cells assessed as inhibition of viral infection after 2 days postinfection by luciferase reporter gene assay; type: functional, organism-based; details: Human immunodeficiency virus 1, Q769.d22, TZM-b1, 48 h; method in brief: as §1
[28] = tested on: Human immunodeficiency virus 1; experiment: Antiviral activity against HIV1 Q259.d2.17 infected in human TZM-b1 cells assessed as inhibition of viral infection after 2 days postinfection by luciferase reporter gene assay; type: functional, organism-based; details: Human immunodeficiency virus 1, Q259.d2.17, TZM-b1, 48 h; method in brief: as §1
[29] = tested on: Human immunodeficiency virus 1; experiment: Antiviral activity against HIV1 Q842.d12 infected in human TZM-b1 cells assessed as inhibition of viral infection after 2 days postinfection by luciferase reporter gene assay; type: functional, organism-based; details: Human immunodeficiency virus 1, Q842.d12, TZM-b1, 48 h; method in brief: as §1
[30] = tested on: Human immunodeficiency virus 1; experiment: Antiviral activity against HIV1 NL4-3 infected in human TZM-b1 cells assessed as inhibition of viral infection after 2 days postinfection by luciferase reporter gene assay; type: functional, organism-based; details: Human immunodeficiency virus 1, NL4-3, TZM-b1, 48 h; method in brief: as §1
[31] = tested on: Human immunodeficiency virus 1; experiment: Antiviral activity against HIV1 HXB2 infected in human TZM-b1 cells assessed as inhibition of viral infection after 2 days postinfection by luciferase reporter gene assay; type: functional, organism-based; details: Human immunodeficiency virus 1, HXB2, TZM-b1, 48 h; method in brief: as §1
[32] = tested on: Human immunodeficiency virus 1; experiment: Antiviral activity against HIV1 5768.4 infected in human TZM-b1 cells assessed as inhibition of viral infection after 2 days postinfection by luciferase reporter gene assay; type: functional, organism-based; details: Human immunodeficiency virus 1, 5768.4, TZM-b1, 48 h; method in brief: as §1
[33] = tested on: Human immunodeficiency virus 1; experiment: Antiviral activity against HIV1 6535.3 infected in human TZM-b1 cells assessed as inhibition of viral infection after 2 days postinfection by luciferase reporter gene assay; type: functional, organism-based; details: Human immunodeficiency virus 1, 6535.3, TZM-b1, 48 h; method in brief: as §1
HOS [34] = experiment: Inhibition of HIV1 Ba-L gp120/CD4 complex binding to CCR5 expressing HOS cells at 5 µg/ml after 1 hr by competitive binding assay; details: Human immunodeficiency virus 1
[35] = target: Envelope glycoprotein gp160 (Human immunodeficiency virus type 1 group M subtype B (isolate YU-2)(HIV-1)) (UniProt P35961); experiment: Inhibition of HIV1 (isolate YU2) envelope glycoprotein 120-mediated membrane fusion between virus-transfected african green monkey COS cells and human TZM-bl cells by luciferase-based cell-cell fusion assay in presence of IC9564; details: Human immunodeficiency virus type 1 (isolate YU2)
Envelope glycoprotein gp160 (Human immunodeficiency virus type 1 group M subtype B (isolate YU-2)(HIV-1)), sequence (P35961 whole entry, the tested form may be a part): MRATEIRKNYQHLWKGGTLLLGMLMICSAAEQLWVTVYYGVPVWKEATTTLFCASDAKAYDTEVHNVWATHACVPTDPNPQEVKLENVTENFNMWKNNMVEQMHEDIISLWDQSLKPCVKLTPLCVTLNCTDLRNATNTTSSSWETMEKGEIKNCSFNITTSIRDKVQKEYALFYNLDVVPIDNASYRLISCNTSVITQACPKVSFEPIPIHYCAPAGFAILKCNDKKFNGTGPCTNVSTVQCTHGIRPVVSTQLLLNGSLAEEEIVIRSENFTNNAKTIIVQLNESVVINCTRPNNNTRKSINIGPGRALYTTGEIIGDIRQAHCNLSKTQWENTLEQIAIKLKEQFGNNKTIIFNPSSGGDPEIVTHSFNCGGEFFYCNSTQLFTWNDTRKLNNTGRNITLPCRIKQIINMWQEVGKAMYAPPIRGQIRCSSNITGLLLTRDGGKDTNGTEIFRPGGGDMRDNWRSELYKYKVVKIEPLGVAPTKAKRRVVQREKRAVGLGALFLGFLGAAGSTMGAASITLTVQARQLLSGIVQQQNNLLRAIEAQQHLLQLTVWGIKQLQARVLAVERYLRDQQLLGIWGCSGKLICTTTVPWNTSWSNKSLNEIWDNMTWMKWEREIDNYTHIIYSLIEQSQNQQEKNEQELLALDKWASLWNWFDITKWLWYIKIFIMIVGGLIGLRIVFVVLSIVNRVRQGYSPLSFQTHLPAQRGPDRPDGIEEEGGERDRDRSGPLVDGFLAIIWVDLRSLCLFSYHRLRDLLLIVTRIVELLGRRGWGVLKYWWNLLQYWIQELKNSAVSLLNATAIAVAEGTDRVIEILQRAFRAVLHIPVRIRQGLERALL

Compound | pIC50 [2] | pIC50 [3] | pIC50 [4] | pIC50 [5] | pIC50 [6] | pIC50 [7] | pIC50 [8] | pIC50 [9] | pIC50 [10] | Activity [11] | pIC50 [12] | pIC50 [19] | pIC50 [20] | pIC50 [21] | pIC50 [22] | pIC50 [23] | pIC50 [24] | pIC50 [25] | pIC50 [26] | pIC50 [27] | further results
C=C(C)[C@@H]1CC[C@]2(C(=O)NCCCCCCCC(=O)N[C@@H](CC(C)C)[C@H](O)CC(=O)O)CC[C@]3(C)[C@H](CC[C@@H]4[C@@]5(C)CC[C@H](O)C(C)(C)[C@@H]5CC[C@]43C)[C@@H]12 | 7.05 | 6.09 | 6.19 | 7.05 | 7.15 | 6.12 | 6.09 | 7.10 | 5.92 | Non-toxic | < 4.30 | 5.90 | 6.68 | 6.12 | 6.09 | 5.97 | 5.79 | 6.21 | 6.51 | 5.39 | pIC50 [1]: 6.41; Ratio [13]: 30; inhibition [14]: Dose-dependent effect; inhibition [15]: Dose-dependent effect; inhibition [16]: Active; inhibition [17]: inactive; inhibition (HOS [18]): Active; pIC50 [28]: 6.60; pIC50 [29]: 6.09; pIC50 [30]: 7.00; pIC50 [31]: 7.10; pIC50 [32]: 6.17; pIC50 [33]: 5.14; inhibition (HOS [34]): Active
Cc1ccc(-c2ccc3c(c2)C=C(C(=O)Nc2ccc(C[N+](C)(C)C4CCOCC4)cc2)CCC3)cc1 | – | – | – | – | – | – | – | – | – | – | – | – | – | – | – | – | – | – | – | – | Activity [35]: 0.053 ng/mL
C=C(C)[C@@H]1CC[C@]2(C(=O)NCCCCCCCNC(C)=O)CC[C@]3(C)[C@H](CC[C@@H]4[C@@]5(C)CC[C@H](O)C(C)(C)[C@@H]5CC[C@]43C)[C@@H]12 | 7.10 | 6.72 | 6.77 | 7.05 | 7.32 | 6.47 | 6.40 | 6.85 | 6.40 | Non-toxic | < 4.30 | 5.98 | 6.66 | 6.10 | 6.19 | 6.07 | 6.35 | 6.51 | 6.42 | 5.43 | pIC50 [1]: 6.85; pIC50 [28]: 6.55; pIC50 [29]: 6.41; pIC50 [30]: 6.96; pIC50 [31]: 7.15; pIC50 [32]: 6.35; pIC50 [33]: 5.99
enfuvirtide | 6.48 | 6.35 | 6.25 | 5.65 | 5.57 | 6.15 | 7.05 | 5.65 | 5.74 | Non-toxic | < 4.30 | 5.65 | 5.99 | 5.78 | 6.12 | 5.95 | 6.04 | 6.11 | 5.76 | 5.65 | pIC50 [28]: 6.00; pIC50 [29]: 5.61; pIC50 [30]: 5.72; pIC50 [32]: 5.84
